Test results reported in the RNAGym collection of RNA variant scans (doi:10.1038/s41586-018-0170-7).

B1: tRNA (parent)
chain: GUUCCGUUGGCGUAAUGGUAACGCGUCUCCCUCCUAAGGAGAAGACUGCGGGUUCGAGUCCCGUACGGAACG

Variants of: B1
Experiment: yeast fitness, log relative to wild type (ln ratio); higher = fitter; tRNA-Arg(CCU), competitive growth, 37 C, 1 M NaCl
In short: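 In BY4742 missing the chromosomal gene, a combinatorial tRNA-Arg(CCU) variant library was maintained on a HIS3 centromeric plasmid. Selection ran ~6.5 generations (~26.5 h) in SC-HIS 1M NaCl at 37 °C, following 4 generations in SC-HIS at 30 °C, with three outputs per input and variant counts by 125 bp paired-end Illumina sequencing. Fitness is the natural log of a genotype's generations relative to the wild type's, with generations taken as inverse-variance-weighted, OD-scaled log2 output/input frequency.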

Point of comparison: U2C G6U C27U A43C A70G C71U, “yeast fitness (ln)” value -0.324. Against it:
- U2C G6U C46U C66A A70G C71U — higher, -0.0101
- U2G G6U C27U A43C C66A A69G A70U C71U — lower, -0.382
- G1A U2G G6A C27U A69G A70U — higher, -0.256
- U2C C27U A43C C46U A69G A70U — higher, -0.169
- U2C C46U C66A A70G — higher, -0.0556
- G1A C27U A70G — higher, -0.163
- U2G C27U A70G C71U — higher, -0.178
- G1A U2G A43C C46U C66A A70U — higher, -0.125
- G6U C27U C46U C66A A70U C71U — higher, -0.213
- U2G G6A A43C C46U A69G C71U — higher, -0.206
- G6A C27U A43C A70G — higher, -0.213
- U2C G6A C27U A43C C66U A70G C71U — higher, -0.101
- U2C C66U A70U C71U — higher, -0.152
- G1A G6A C27U C66A A69G A70G C71U — lower, -0.392
- G6U C27U C46U A69G A70G — higher, -0.192
- U2G G6A A43C C46U C66A A70U — higher, -0.0808
- U2C C66U A69G C71U — higher, -0.311
- G1A U2G C27U A43C A70U — higher, -0.154
- G6U C27U C46U C66U A70G — higher, -0.207
- G1A G6A C27U A43C C46U C66A A70U — higher, -0.192
- G1A U2C C27U C46U C66U A69G A70G — higher, -0.11
- G6A A43C C66A A69G A70G C71U — higher, -0.261
- G1A U2C G6U C27U C46U C66U A69G A70U C71U — lower, -0.518
- G1A U2C C27U A43C C46U C66A A69G A70G C71U — higher, -0.158
- U2G G6U C46U C66U A69G A70U C71U — lower, -0.39
- G1A U2G G6U C27U C46U A69G A70G C71U — lower, -0.35
- G1A U2C G6A C27U C66U A70G C71U — higher, -0.0371
- C46U C66A A70G — higher, -0.0456
- U2C C46U — higher, 0.0244
- U2G G6A C27U C46U C66U A70G C71U — higher, -0.165
- U2G G6U C27U A43C C46U — higher, -0.127
- U2C G6A A43C C46U C66A C71U — higher, -0.127
- U2G G6U C46U C66A A70U — higher, 0.00118
- G6A C46U C66A A70U — higher, -0.0387
- U2G C27U C46U C66A A69G A70G — higher, -0.163
- U2C G6A A43C C66U A69G A70G — higher, -0.0192
- G1A G6A C46U C71U — higher, -0.109
- G6A C27U A43C C46U C66U A69G A70G — lower, -0.369
- G1A U2G G6A C27U C46U C71U — higher, -0.182
- U2G G6U A43C C46U C66U A70U — higher, -0.263
- A70U C71U — higher, -0.0899
- G1A U2G G6U C27U C46U C66U A69G A70G C71U — lower, -0.339
- U2G G6A A43C C46U C66U A70U C71U — higher, -0.175
- G1A U2G C27U A43C C66A A69G C71U — higher, -0.297
- U2G G6A C27U C66U C71U — higher, -0.238
- U2G C27U C46U C66U A69G A70U C71U — lower, -0.376
- C27U A43C C66U A70G C71U — higher, -0.211
- G1A U2C G6A C66U A70U C71U — higher, -0.159
- U2G C27U C46U C66U A69G A70G C71U — higher, -0.245
- U2C G6U C46U C66U A69G C71U — higher, -0.221
- U2C G6U C66A — higher, -0.00733
- G1A G6U A43C C46U C66U A70U — higher, -0.259
- G1A U2C G6A C27U C46U C66U C71U — lower, -0.348
- G1A U2G C46U C66A A69G A70U — higher, -0.0906
- G6U C27U A69G A70G C71U — lower, -0.394
- G1A U2G C27U A43C C66A A70U C71U — lower, -0.499
- U2C A43C C66A C71U — higher, -0.169
- G6U C66U C71U — lower, -0.639
- G6U C27U A43C A69G A70G — lower, -0.401
- U2C G6U A43C C46U A70U C71U — higher, -0.125
- U2G G6A C46U A69G A70U — higher, -0.21
- G1A U2C G6U C27U A43C C66A A70G C71U — higher, -0.0539
- G1A U2G G6A C27U A43C A69G A70G — lower, -0.341
- G6U A43C C46U A69G A70U C71U — lower, -0.438
- U2G C27U A43C C66U A70U C71U — lower, -0.333
- C66U A69G A70G C71U — higher, -0.106
- G6U C46U A69G A70U C71U — higher, -0.301
- U2G C27U A43C C46U C66A A69G A70G — higher, -0.21
- U2G G6U C27U A43C C66U A70U — higher, -0.219
- U2C G6U C27U A43C C66A A69G A70G — higher, -0.156
- A70U — higher, 0.00232
- G1A G6U A43C C46U C66A A69G A70G C71U — lower, -0.393
- G1A U2G C27U A43C C66A A70U — higher, -0.195
- G6U C66A A69G — higher, 0.00209
- G6A C27U A70U C71U — higher, -0.227
- G1A U2G C27U A43C C46U C66U A70G C71U — higher, -0.318
- U2C C27U A43C C46U C66A — higher, -0.0384
- U2G G6U C27U A43C C46U C66U A70U — higher, -0.227
- U2G G6U A43C C46U C66A A69G A70U — higher, -0.0302
- G1A U2G G6A A43C C46U C71U — higher, -0.23
- G6A C27U A43C C66U C71U — higher, -0.264
- U2G G6U C27U C46U C66A A70U — higher, -0.0141
- G1A U2C G6A C46U C66A A70G C71U — higher, -0.105
- G1A C27U A43C C66A A69G A70U — lower, -0.391
- G1A A43C A69G A70U C71U — lower, -0.366
- U2G G6U A43C C46U A69G A70U C71U — lower, -0.426
- U2C G6U C27U A43C C46U C66A A69G A70G C71U — higher, -0.0738
- G1A G6A C27U C71U — higher, -0.238
- G1A A43C C46U C66U C71U — higher, -0.247
- G6A C27U A43C C46U A69G — higher, -0.166
- U2C G6A C27U A43C C66A C71U — lower, -0.333
- C46U C66A — higher, -0.0399
- G6U C27U C46U A70G — higher, -0.15
- U2C G6A C27U A43C A69G A70U C71U — lower, -0.384
- G1A C66A — higher, 0.0139
- U2C C27U C66U A69G C71U — higher, -0.303
- G1A U2C G6A A43C C46U C66U A69G A70G C71U — higher, -0.0138
- U2G G6U C66U C71U — higher, -0.203
- C27U C66A A70U C71U — higher, -0.182
- U2G G6U A43C A69G A70G C71U — higher, -0.28
- U2G G6U A69G C71U — higher, -0.17
- G1A C27U C46U C66U A70U — higher, -0.154
- U2G G6A A43C C66A A70U C71U — lower, -0.33
- U2G A43C C46U C66U A70G C71U — higher, -0.156
- G6A C27U A43C C46U C66A C71U — lower, -0.328
- G1A G6U A43C A70U — higher, -0.247
- U2G G6A C27U A43C A69G A70U C71U — lower, -0.502
- U2C G6U C27U — higher, -0.0654
- U2G C27U A43C C46U C66A A70U — higher, -0.0794
- G6U C27U C66U A69G A70U C71U — lower, -0.416
- G1A U2G G6U C46U C66A A69G A70U — higher, -0.0992
- U2C C27U A43C C46U A69G A70U C71U — higher, -0.307
- U2G C27U A43C C46U C66U A70U — higher, -0.271
- U2G C27U A43C C46U C66U A70G — higher, -0.161
- G1A G6U C66U A69G A70U — higher, -0.284
- G1A U2G G6A A43C A69G A70U C71U — lower, -0.411
- U2C A43C C66U A70U C71U — lower, -0.424
- G1A G6U C46U C66A A70U C71U — higher, -0.084
- G1A A43C C46U C66U A69G A70G — higher, -0.222
- U2G G6U C27U C46U C66U A70U C71U — higher, -0.312
- G1A G6A C27U C46U A69G A70U C71U — lower, -0.36
- C66A — higher, -0.00943
- G1A C27U C46U C66A A69G A70G C71U — higher, -0.193
- G1A A43C C66A A69G A70U C71U — higher, -0.257
- G1A G6U C46U A70G — higher, -0.173
- G1A U2C G6A C27U C66U A70G — higher, -0.128
- G6A C27U C46U C66U A70G C71U — lower, -0.387
- G1A G6U A70U — higher, -0.156
- U2C C27U A43C C66U A69G A70U — lower, -0.439
- U2C G6U A43C C46U C66U A70G C71U — lower, -0.352
- U2C G6U C27U A43C C46U A69G C71U — higher, -0.187
- G1A G6U C27U A43C C46U C66U A69G A70U — lower, -0.452
- G1A G6U C27U A43C C46U C71U — higher, -0.212
- G1A G6A A43C C46U C66U A69G C71U — higher, -0.252
- U2G G6A A43C C66U A69G C71U — higher, -0.284
- G1A U2G C27U C46U C66A A69G A70U C71U — lower, -0.476
- G1A U2C C46U A69G A70G — higher, -0.029
- U2G C46U C66A A70G — higher, -0.0687
- U2G G6U C46U C66U A70G C71U — higher, -0.152
- G6A A43C C46U C66A A70G C71U — higher, -0.286
- G1A G6U A69G A70G C71U — higher, -0.247
- G1A U2G G6U A43C C46U C66U — higher, -0.271
- U2G G6A C27U C66A A70G C71U — higher, -0.149
- G1A U2C G6U C66U A70G — higher, -0.302
- U2G C27U A43C C66U — higher, -0.214
- U2G G6A C27U C66A A69G A70G C71U — higher, -0.249
- G1A G6U A43C C66A C71U — higher, -0.0965
- C27U A43C C66U A69G A70U C71U — lower, -0.37
- G1A U2C G6U A43C C46U C66A A70U C71U — lower, -0.425
- U2G G6A C66A A70U — higher, -0.178
- G6U A43C C46U A70G C71U — higher, -0.256
- U2G A69G A70G — higher, -0.147
- G6U C27U C46U A69G A70U C71U — lower, -0.457
- G1A G6A C46U C66U C71U — higher, 0.000947
- A43C C66A A70U C71U — higher, -0.268
- U2G G6U C27U C46U A69G C71U — higher, -0.205
- G1A U2G C27U A69G A70U — higher, -0.188
- G6U C27U A43C C46U C66A — higher, -0.0176
- U2C C66U A69G A70G C71U — higher, -0.101
- G6U C27U C46U C66A A69G A70G — higher, -0.243
- U2C C27U C46U C66A — higher, -0.143
- G1A C46U C66U A70G — higher, -0.104
- G6A C66U A70G — higher, -0.00631
- G1A U2G G6A C27U C66U A69G A70U C71U — lower, -0.479
- G1A A70U — higher, -0.044
- C27U C71U — higher, -0.0403
